Test results taken from ChEMBL document CHEMBL4387752, “Identification of substituted benzothiazole sulfones as potent and selective inhibitors of endothelial lipase” (Bioorg Med Chem Lett, 2019).

Tests used:
[1] = Permeability of compound at pH 7.4 by PAMPA; format: ADME; conditions: read-out: permeability
Summary of the method: (§1)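 Permeability was measured by parallel artificial membrane permeability assay (PAMPA) at pH 5.5 and pH 7.4. Values are reported in nm/s.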

[2] = Permeability of compound at pH 5.5 by PAMPA; format: ADME; conditions: read-out: permeability; summary of the method: as §1
Endothelial lipase [3] = target: T1, Endothelial lipase (Mus musculus, UniProt Q9WVG5); assay: Inhibition of mouse endothelial lipase expressed in HEK293F cells using D31-POPC-HDL as substrate incubated for 2 hrs in presence of mouse plasma by LC/MS analysis
T1 sequence (Q9WVG5 whole entry): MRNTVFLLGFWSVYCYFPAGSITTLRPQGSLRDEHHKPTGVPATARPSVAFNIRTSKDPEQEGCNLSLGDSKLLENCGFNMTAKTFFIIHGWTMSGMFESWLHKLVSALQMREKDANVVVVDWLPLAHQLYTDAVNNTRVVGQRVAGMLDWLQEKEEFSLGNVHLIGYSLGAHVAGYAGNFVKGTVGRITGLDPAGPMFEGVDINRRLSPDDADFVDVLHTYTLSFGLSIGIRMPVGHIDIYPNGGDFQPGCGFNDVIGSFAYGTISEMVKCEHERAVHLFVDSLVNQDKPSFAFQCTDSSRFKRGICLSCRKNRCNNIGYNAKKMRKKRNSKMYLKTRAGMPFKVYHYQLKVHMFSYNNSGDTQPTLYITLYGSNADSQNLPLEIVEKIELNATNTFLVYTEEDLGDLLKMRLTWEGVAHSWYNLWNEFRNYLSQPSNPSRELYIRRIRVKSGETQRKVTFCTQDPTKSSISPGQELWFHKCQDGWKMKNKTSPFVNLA
Summary of the method: (§2)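 IC50 values were derived from the means of duplicate inhibition measurements.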

Homo sapiens = species: Homo sapiens; assay: Selectivity index, ratio of IC50 for inhibition of human hepatic lipase expressed in African green monkey COS7 cells to IC50 for inhibition of human endothelial lipase derived from human HT1080 cell conditioned media; format: cell-based
[4] = target: T2, Hepatic triacylglycerol lipase (Homo sapiens, UniProt P11150); assay: Inhibition of human hepatic lipase expressed in African green monkey COS7 cells using PED-A1 as substrate incubated for 20 mins and measured every 20 secs for 10 mins by FRET assay; format: cell-based
T2 sequence (P11150 whole entry): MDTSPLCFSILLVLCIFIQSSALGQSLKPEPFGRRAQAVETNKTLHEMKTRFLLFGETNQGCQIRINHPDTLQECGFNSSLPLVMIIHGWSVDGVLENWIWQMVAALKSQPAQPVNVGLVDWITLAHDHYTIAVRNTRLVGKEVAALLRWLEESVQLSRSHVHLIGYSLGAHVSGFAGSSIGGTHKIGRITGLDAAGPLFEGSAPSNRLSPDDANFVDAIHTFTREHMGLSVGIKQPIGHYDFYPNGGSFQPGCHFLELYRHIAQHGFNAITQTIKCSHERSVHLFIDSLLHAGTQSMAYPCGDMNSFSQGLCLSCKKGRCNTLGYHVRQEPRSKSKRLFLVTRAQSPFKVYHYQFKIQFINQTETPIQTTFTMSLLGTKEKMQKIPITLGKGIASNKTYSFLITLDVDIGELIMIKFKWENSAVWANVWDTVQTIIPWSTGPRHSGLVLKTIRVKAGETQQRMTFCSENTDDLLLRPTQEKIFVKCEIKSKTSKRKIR
Summary of the method: (§3)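 IC50s were calculated from mean inhibition values of duplicate determinations.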

Endothelial lipase [5] = target: T3, Endothelial lipase (Homo sapiens, UniProt Q9Y5X9); assay: Inhibition of human endothelial lipase using D31-POPC-HDL as substrate incubated for 2 hrs in presence of human serum by LC/MS analysis; summary of the method: as §2
T3 sequence (Q9Y5X9 whole entry): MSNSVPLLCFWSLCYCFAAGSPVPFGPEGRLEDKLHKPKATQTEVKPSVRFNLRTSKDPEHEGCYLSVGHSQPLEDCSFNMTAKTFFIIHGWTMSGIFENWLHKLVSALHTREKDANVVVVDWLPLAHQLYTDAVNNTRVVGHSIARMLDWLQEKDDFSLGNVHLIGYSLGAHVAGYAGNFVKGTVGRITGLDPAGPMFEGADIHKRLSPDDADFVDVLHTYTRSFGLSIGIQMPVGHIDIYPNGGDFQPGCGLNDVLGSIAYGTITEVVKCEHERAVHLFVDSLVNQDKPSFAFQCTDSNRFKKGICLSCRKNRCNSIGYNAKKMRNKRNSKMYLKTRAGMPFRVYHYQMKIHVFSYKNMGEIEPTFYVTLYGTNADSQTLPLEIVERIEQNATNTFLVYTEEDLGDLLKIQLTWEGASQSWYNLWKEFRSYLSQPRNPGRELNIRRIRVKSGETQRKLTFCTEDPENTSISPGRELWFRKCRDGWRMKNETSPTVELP

[6] = Tmax in Balb/c mouse at 10 mg/kg, po; format: ADME, organism-based; conditions: in vivo
Summary of the method: (§4)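 Oral PK in fasted male balb/c mice. Dosing vehicle was ethanol/PEG 400/water (10:60:30).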

[7] = Cmax in Balb/c mouse at 10 mg/kg, po; format: ADME, organism-based; design: dose 10 mg/kg, route oral; conditions: in vivo; summary of the method: as §4
[8] = Metabolic stability in Balb/c mouse liver microsomes assessed as parent compound remaining at 0.5 uM measured after 10 mins; format: ADME, Microsome; conditions: read-out: Stability
Summary of the method: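 Test compound at 0.5 μM was incubated for 10 min with mouse liver microsomes. The read-out is the percentage of parent remaining.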

[9] = Plasma concentration in Balb/c mouse at 10 mg/kg, po measured after 24 hrs; format: ADME, organism-based; summary of the method: as §4
[10] = Plasma concentration in Balb/c mouse at 10 mg/kg, po measured after 7 hrs; format: ADME, organism-based; summary of the method: as §4
[11] = Total AUC in Balb/c mouse at 10 mg/kg, po measured after 24 hrs; format: ADME, organism-based; design: dose 10 mg/kg, time AUCmax, route oral; conditions: in vivo; summary of the method: as §4
Endothelial lipase [12] = target: T3, Endothelial lipase; assay: Inhibition of human endothelial lipase derived from human HT1080 cell conditioned media using PED-A1 as substrate incubated for 20 mins and measured every 20 secs for 10 mins by FRET assay; summary of the method: as §3

SMILES	Papp [1] [×10⁻⁶ cm/s]	Papp [2] [×10⁻⁶ cm/s]	IC50 (Endothelial lipase [3]) [nM]	Ratio IC50 (Homo sapiens)	IC50 [4] [nM]	IC50 (Endothelial lipase [5]) [nM]	Tmax [6] [h]	Cmax [7] [nM]	remaining at 10 min, 0.5 µM [8] [%]	concentration at 24 h [9] [nM]	concentration at 7 h [10] [nM]	AUC at 24 h [11] [µM·h]	IC50 (Endothelial lipase [12]) [nM]
CS(=O)(=O)C(C(=O)NCC(=O)NC1CC1)c1nc2ccc(-c3ccc(F)nc3)cc2s1 (stereo not drawn)	38.9	25.2	290	2.8	130	7	–	–	–	–	–	–	–
CS(=O)(=O)C(C(=O)NCCS(N)(=O)=O)c1nc2ccc(-c3cnn(CCN4CCOCC4)c3)cc2s1 (stereo not drawn)	–	–	190	–	–	–	3	15	74	1	4	0.1	10
O=C(CNC(=O)C(c1nc2ccc(-c3ccc(F)nc3)cc2s1)S(=O)(=O)CCC(F)(F)F)NC1CC1 (stereo not drawn)	–	–	600	2.7	79	660	–	–	–	–	–	–	–
